We go through 1 compound from ChEMBL document CHEMBL3797028, “Novel S1P1 receptor agonists - Part 4: Alkylaminomethyl substituted aryl head groups” (Eur J Med Chem, 2016).

As a reminder, the logD is lipophilicity at a set pH, counting ionised and neutral species. A higher logD goes with higher lipophilicity. The CL/F is the apparent clearance, not corrected for the fraction that reaches the circulation. As usually defined, the EC50 is the concentration giving half of the maximal effect. As usually defined, the fraction unbound is the share of the substance not bound to proteins or other matrix. A higher fraction unbound goes with much free substance.

Activity calls are given as the source filed them. The rule behind the calls is not given here. A value given as a limit tells only on which side of the number the result lay.

Data set [1] is described as follows: Plasma concentration in Wistar rat at 10 mg/kg administered as single dose through oral gavage after 72 hrs by LC-MS/MS analysis. It is filed as ADME, organism-based. A digest of the protocol: (§1)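 Single oral gavage dose to male Wistar rats in DMSO/7.5% succinylated gelatine (final 5% DMSO). Blood was drawn into EDTA at the lymphocyte-count timepoints. Plasma was prepared at 3000 g for 10 min at 4 °C and analysed by LC-MS/MS after protein precipitation.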

Data set [2] in a line: Distribution coefficient, log D between 1-octonol and phosphate buffer at pH 7. The data set is classed as physicochemical. As to conditions: 1-octanol/phosphate buffer. In a few lines: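 Partition was between 1-octanol and phosphate buffer at pH 7.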
Data set [3] concerns Rattus norvegicus. Briefly: Change in circulating lymphocyte count in Wistar rat at 10 mg/kg administered as single dose through oral gavage after 24 hrs relative to control. It is filed as functional. In a few lines: (§2)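 Male Wistar rats (RccHan:WIST; n = 6) were given a single oral gavage dose of compound in DMSO plus 7.5% succinylated gelatine (final 5% DMSO). Blood lymphocytes were counted just before dosing and at later timepoints. Percent change was calculated per animal relative to the pre-dose value and compared with a vehicle-treated group, reported as the mean. A ±15% change was treated as baseline, and a reduction of about 60% or more as maximal.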

Data set [4] is described as follows: Plasma concentration in Wistar rat at 10 mg/kg administered as single dose through oral gavage after 24 hrs by LC-MS/MS analysis. It is filed as ADME, organism-based. A digest of the protocol: as §1
A short description of data set [5]: Apparent intrinsic clearance in Wistar rat liver microsomes at 1 uM after 2.5 to 15 mins by LC-MS/MS analysis in presence of NADPH. The data set is classed as ADME. As to conditions: read-out: CLH(app). In a few lines: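 Compound at 1 uM starting concentration was depleted by 0.5 mg/mL rat liver microsomes in 100 mM sodium phosphate pH 7.4 at 37 °C, with shaking under air. Reactions were started with an NADPH-regenerating system. Samples were taken at 0, 2.5, 5, 10 and 15 min, quenched in ice-cold methanol and analysed by LC-MS/MS. CLint,app came from first-order decay fitting.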
Background: Liver microsomes are vesicles of endoplasmic reticulum, rich in cytochrome P450 enzymes.

In a further data set the test system is Liver microsome. Kind of data set: Unbound fraction corrected apparent intrinsic clearance in Wistar rat liver microsomes at 1 uM after 2.5 to 15 mins by LC-MS/MS analysis in presence of NADPH. The data set is classed as ADME. In a few lines:
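Apparent CLint was measured by microsomal substrate depletion: 1 uM start, 0.5 mg/mL rat liver microsomes, pH 7.4, 37 °C, NADPH-regenerating system, sampling 0–15 min, LC-MS/MS. It was then divided by the unbound microsomal fraction, which was determined by rapid equilibrium dialysis of 1 mg/mL microsomes for 6 h at 37 °C.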

The nature of data set [6]: Plasma concentration in Wistar rat at 10 mg/kg administered as single dose through oral gavage after 3 hrs by LC-MS/MS analysis. It is filed as ADME, organism-based. A digest of the protocol:
as §1

Data set [7] is filed under the species Rattus norvegicus. Briefly: Intrinsic clearance in rat liver microsomes scaled to body weight. As to conditions: in vitro.
The nature of data set [8]: Selectivity ratio of EC50 for human recombinant S1PR3 expressed in CHO cell membranes to EC50 for human recombinant S1PR1 expressed in CHO cell membranes. It is filed as cell-based. A digest of the protocol:
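Compound and membranes are pre-incubated 30 min at rt, then incubated 1 h at rt, filtered and counted. EC50 is the concentration giving 50% of S1P-defined specific binding, as the geometric mean of ≥3 independent duplicate runs. Ratio = EC50 S1PR3/EC50 S1PR1.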

In data set [9] the test system is Rattus norvegicus. Briefly: Change in circulating lymphocyte count in Wistar rat at 10 mg/kg administered as single dose through oral gavage after 6 hrs relative to control. It is filed as functional. In a few lines:
as §2

Data set [10] is described as follows: Apparent oral clearance in Wistar rat plasma at 1 to 10 mg/kg administered through gavage by LC-MS/MS analysis. It is filed as ADME, organism-based. A digest of the protocol: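 Male Wistar rats received a single oral gavage dose of compound dissolved in DMSO and added to 7.5% succinylated gelatine in water (final 5% DMSO). EDTA plasma was spun at 3000 g for 10 min at 4 °C and analysed by LC-MS/MS after protein precipitation. Oral clearance was estimated from the plasma concentration–time data. In vivo intrinsic clearance used the well-stirred liver model, assuming complete absorption.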

Data set [11] in a line: Plasma concentration in Wistar rat at 10 mg/kg administered as single dose through oral gavage after 6 hrs by LC-MS/MS analysis. The data set is classed as ADME, organism-based. A digest of the protocol:
as §1

Data set [12] concerns Rattus norvegicus. Kind of data set: Change in circulating lymphocyte count in Wistar rat at 10 mg/kg administered as single dose through oral gavage after 3 hrs relative to control. It is filed as functional. A digest of the protocol:
as §2

In data set [13] the target is T1, Sphingosine 1-phosphate receptor 1 (Homo sapiens, UniProt P21453). Briefly: Agonist activity at human recombinant S1PR1 expressed in CHO cell membranes assessed as [35S]GTPgammaS binding preincubated for 30 mins followed by [35S]GTPgammaS addition measured after 1 hr by topcount analysis.
T1 sequence (P21453 whole entry): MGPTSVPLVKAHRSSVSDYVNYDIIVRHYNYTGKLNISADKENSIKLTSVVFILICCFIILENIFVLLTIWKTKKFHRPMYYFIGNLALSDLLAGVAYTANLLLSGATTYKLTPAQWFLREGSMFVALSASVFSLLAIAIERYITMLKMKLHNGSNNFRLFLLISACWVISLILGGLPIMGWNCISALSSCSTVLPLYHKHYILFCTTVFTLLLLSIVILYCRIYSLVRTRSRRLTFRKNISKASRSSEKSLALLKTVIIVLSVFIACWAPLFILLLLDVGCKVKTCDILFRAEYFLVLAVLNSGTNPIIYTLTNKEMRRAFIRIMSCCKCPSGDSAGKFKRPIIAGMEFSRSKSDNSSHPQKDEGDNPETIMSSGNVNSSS
In data set [14] the target is T1, Sphingosine 1-phosphate receptor 1. Kind of data set: Partial agonist activity at human recombinant S1PR1 expressed in CHO cells by receptor internalization assay. The data set is classed as cell-based.
The target in data set [15] is Sphingosine 1-phosphate receptor 3 (Homo sapiens, UniProt Q99500). Kind of data set: Agonist activity at human recombinant S1PR3 expressed in CHO cell membranes assessed as [35S]GTPgammaS binding preincubated for 30 mins followed by [35S]GTPgammaS addition measured after 1 hr by topcount analysis. The data set is classed as functional. A digest of the protocol:
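Membranes from CHO cells expressing recombinant human S1P1 or S1P3 were used. Buffer was 20 mM Hepes pH 7.4, 100 mM NaCl, 5 mM MgCl2, 0.1% fatty-acid-free BSA, 2.5% DMSO and 50 pM 35S-GTPgammaS. GDP was […] for S1P3. Compound was preincubated 30 min at rt, then incubated 1 h at rt with 35S-GTPgammaS. Bound label was collected by filtration and counted. Specific binding was taken against 10 uM S1P. EC50 was the 50%-of-specific-binding concentration, reported as the geometric mean of at least three independent duplicate runs.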

The nature of data set [16]: Fraction unbound in Wistar rat liver microsomes incubated for 6 hrs by LC-MS/MS based equilibrium dialysis method. It is filed as ADME. A digest of the protocol:
(§3)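 Rapid equilibrium dialysis was run on a shaker for 6 h at 37 °C. The donor side held rat plasma (pH 7.2–7.6) or 1 mg/mL rat liver microsomes in phosphate buffer pH 7.4. The receiver side held phosphate buffer pH 7.4. Both sides were measured by LC-MS/MS to give free fraction and recovery.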

A short description of data set [17]: Fraction unbound in Wistar rat plasma incubated for 6 hrs by LC-MS/MS based equilibrium dialysis method. The data set is classed as ADME, cell-free. A digest of the protocol:
as §3
In general terms: Equilibrium dialysis compares concentrations on both sides of a semipermeable membrane.

Chain of Sphingosine 1-phosphate receptor 3 (Q99500 whole entry): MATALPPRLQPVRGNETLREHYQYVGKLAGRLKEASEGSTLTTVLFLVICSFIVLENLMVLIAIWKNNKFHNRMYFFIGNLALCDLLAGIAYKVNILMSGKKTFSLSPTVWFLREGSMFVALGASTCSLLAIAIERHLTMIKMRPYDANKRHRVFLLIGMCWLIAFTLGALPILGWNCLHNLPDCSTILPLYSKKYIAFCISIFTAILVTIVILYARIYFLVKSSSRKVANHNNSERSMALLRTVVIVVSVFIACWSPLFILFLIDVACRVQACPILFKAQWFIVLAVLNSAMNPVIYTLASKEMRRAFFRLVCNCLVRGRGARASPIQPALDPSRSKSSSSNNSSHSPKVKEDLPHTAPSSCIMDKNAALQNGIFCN

Consider `CCc1cc(-c2noc(-c3cc(C)cc(CN(C)CC(C)C)c3)n2)cc(C)c1OC[C@@H](O)CNC(=O)CO`, for which the concentration at 72 h in data set [1] came out at 3.7 ng/mL. The logD in data set [2] was greater than 4.1. The values for the Activity in the data set on Rattus norvegicus [3], with Rattus norvegicus [9] and in the data set on Rattus norvegicus [12] were -44%, -53% and -52%, respectively. Further, the concentration at 24 h in data set [4] turned out to be 342 ng/mL. In addition, in data set [5], the microsomal CLint at 1 µM is 20 µL/min/mg. Besides, the CL free with Liver microsome is 740 µL/min/mg. Besides, the concentration at 3 h in data set [6] is 1380 ng/mL. The CL in the data set listed under Rattus norvegicus [7] came out at 1330 mL/min/kg. The Ratio EC50 in data set [8] was 48. For the same compound, the CL/F in data set [10] came out at 8 mL/min/kg. Further, the concentration at 6 h in data set [11] amounted to 1120 ng/mL. The EC50 in [13] was 2.1 nM; in data set [15] it was 100 nM. Moreover, in data set [14], the result was inactive. The fraction unbound at 6 h in data set [16] was 0.027; in data set [17], less than 0.001.
